{"source": "paper PMC3359464", "about": "(Medicinal Chemistry Research, 2011)", "key": {"[1]": {"target": "T1, APM (Sus scrofa, UniProt P15145)", "T1 sequence (P15145 2-963)": "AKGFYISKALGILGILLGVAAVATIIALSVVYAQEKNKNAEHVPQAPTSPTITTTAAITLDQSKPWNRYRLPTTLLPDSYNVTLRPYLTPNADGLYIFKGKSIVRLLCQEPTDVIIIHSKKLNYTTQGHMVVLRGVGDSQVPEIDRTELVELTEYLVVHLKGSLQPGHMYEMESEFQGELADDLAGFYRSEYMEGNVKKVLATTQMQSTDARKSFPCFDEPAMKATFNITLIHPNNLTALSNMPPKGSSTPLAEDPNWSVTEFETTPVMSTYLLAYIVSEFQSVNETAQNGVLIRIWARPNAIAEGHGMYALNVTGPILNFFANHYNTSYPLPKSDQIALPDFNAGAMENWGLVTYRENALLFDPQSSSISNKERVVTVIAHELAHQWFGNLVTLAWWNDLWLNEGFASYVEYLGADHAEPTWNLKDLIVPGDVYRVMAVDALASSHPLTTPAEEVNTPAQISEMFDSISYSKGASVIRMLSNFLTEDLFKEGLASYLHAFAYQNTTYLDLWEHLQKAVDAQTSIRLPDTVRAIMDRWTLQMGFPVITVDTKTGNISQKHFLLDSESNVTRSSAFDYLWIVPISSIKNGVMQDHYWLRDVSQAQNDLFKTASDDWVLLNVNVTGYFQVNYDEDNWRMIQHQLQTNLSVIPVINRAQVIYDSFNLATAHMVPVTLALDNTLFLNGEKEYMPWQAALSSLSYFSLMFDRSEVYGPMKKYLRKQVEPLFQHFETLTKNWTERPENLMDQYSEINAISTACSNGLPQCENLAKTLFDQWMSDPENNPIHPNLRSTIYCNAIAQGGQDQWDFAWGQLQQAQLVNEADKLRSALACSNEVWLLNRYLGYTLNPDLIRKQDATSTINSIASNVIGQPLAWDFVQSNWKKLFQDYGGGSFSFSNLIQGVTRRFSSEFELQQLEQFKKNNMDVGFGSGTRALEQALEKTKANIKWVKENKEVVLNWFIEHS", "assay": "Degradation rates of EMs by purified APM with and without inhibitors", "format": "biochemical"}, "[2]": {"system": "rat spinal cord homogenate", "conditions": "ref Sugimoto-Watanabe et al., [1999]; cited from earlier work"}, "[3]": {"target": "T2, APM (Sus scrofa, UniProt P15145, species not given)", "T2 sequence (P15145 2-963)": "T1 sequence (P15145 2-963)", "assay": "Degradation rates of EMs by purified APM with and without inhibitors", "format": "biochemical", "conditions": "purified APM (commercially available enzyme), pH 7.4"}, "[4]": {"system": "DPP IV", "assay": "Degradation rates of EMs by purified DPP IV with and without inhibitors", "format": "biochemical", "method_in_brief": "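Commercial purified DPP IV at 0.002 mg protein/ml incubated with endomorphin and test compound (1 mM solutions in 50 mM Tris–HCl, pH 7.4) at 37°C for 0, 7.5, 15, 22.5 and 30 min. Stopped on ice with 1 M HCl, centrifuged, RP-HPLC on C18 (0.1% TFA/acetonitrile gradient). k from linear regression of ln(A/A0) versus time; % inhibition from k with and without inhibitor. Three experiments in duplicate; mean ± SEM.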"}, "[5]": {"assay": "Blood-brain barrier crossing", "format": "in vivo", "conditions": "preliminary results"}, "[6]": {"conditions": "substrate EM-1, 37°C, 0-30 min, Tris-HCl pH 7.4"}, "[7]": {"conditions": "substrate EM-2, 37°C, 0-30 min, Tris-HCl pH 7.4"}}, "note": "Residues, ends and D or L forms follow the SMILES beside them.", "data": [{"compound": "CCCCC[C@H](CC(=O)NO)C(=O)N[C@H](C(=O)N1CCC[C@H]1CO)C(C)C", "note": "[Actinonin, actinonin]", "values": [{"measurement": "100 × k, degradation rate of EM-1 by APM in the presence of inhibitor", "setting": "[1]; [6]", "value": "1.88 ± 0.09", "unit": "min⁻¹"}, {"measurement": "100 × k, degradation rate of EM-2 by APM in the presence of inhibitor", "setting": "[1]; [7]", "value": "1.50 ± 0.05", "unit": "min⁻¹"}, {"measurement": "Effect on EM-1 degradation in rat spinal cord homogenate", "setting": "[2]", "value": "significantly blocked EM-1 degradation"}]}, {"compound": "NC(=O)[C@H](Cc1ccccc1)NC(=O)[C@H](Cc1c[nH]c2ccccc12)NC(=O)[C@@H]1CCCN1C(=O)[C@@H](N)Cc1ccc(O)cc1", "note": "[EM-1, Tyr-Pro-Trp-Phe-NH2]", "values": [{"measurement": "100 × k, degradation rate of EM-1 by APM alone", "setting": "[1]; without inhibitor, 37°C", "value": "3.51 ± 0.09", "unit": "min⁻¹"}, {"measurement": "half-life", "setting": "[3]", "value": "19.7 ± 0.5", "unit": "min"}, {"measurement": "half-life", "setting": "[4]; purified DPP IV (commercially available enzyme), pH 7.4", "value": "16.7 ± 0.52", "unit": "min"}, {"measurement": "Resistance to DPP IV relative to EM-2", "setting": "[4]; without inhibitor", "value": "about 1.5 times"}, {"measurement": "100 × k, degradation rate of EM-1 by DPP IV alone", "setting": "[4]; without inhibitor, 37°C", "value": "4.12 ± 0.2", "unit": "min⁻¹"}]}, {"compound": "C[C@H](NC(=O)[C@@H]1CCCN1C(=O)[C@@H](N)Cc1ccc(O)cc1)C(N)=O", "note": "[EMDB-2, Tyr-Pro-Ala-NH2] (H-Tyr-Pro-Ala-NH2; N-terminus assumed)", "values": [{"measurement": "Crossing of the blood-brain barrier", "setting": "[5]", "value": "do not cross the blood–brain barrier"}]}, {"compound": "Ile-Pro-Ile [Diprotin A]", "values": [{"measurement": "100 × k, degradation rate of EM-1 by DPP IV in the presence of inhibitor", "setting": "[4]; [6]", "value": "0.13 ± 0.01", "unit": "min⁻¹"}, {"measurement": "100 × k, degradation rate of EM-2 by DPP IV in the presence of inhibitor", "setting": "[4]; [7]", "value": "0.18 ± 0.01", "unit": "min⁻¹"}]}]}
